Source: PubChem BioAssay
This excerpt belongs to a sample that is enriched for hits.
HCT116 bCat-KO: beta-catenin-lacking colon tumor cell growth suppression; viability, % at 10 µM; hit rate 1.5% among 140,000; HCT116 beta-catenin knockout viability, CellTiter-Glo, 60 h; hits give low values;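 active means viability at or under a set limit, the compound median less 4 SD, cut at about 6% in these data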;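 further: 0% = Hyamine 1622 control at 20 µM and 100% = untreated cell control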
PTEN del growth: growth suppressors of cells with PTEN tumor suppressor deletion; viability, % at 10 µM; HCT116 PTEN-null viability, CellTiter-Glo, 60 h; hits give low values; hit rate 1.2% among 140,000;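 active means viability at or below a set limit, 4 SD under the median of all tested compounds, cut at about 3.7% in these data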;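 further: PTEN knockout HCT116 line with beta catenin targeted HCT116 as companion control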
Lung fibro prol: blocks proliferation of human lung fibroblasts | AID 719 | viability, % at 10 µM | LL 47 human lung fibroblast viability, ATP luminescence; hits give low values | hit rate 1.1% among 85,000;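 active means viability at or below 50% in the single dose screen; inactive means viability above 50%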;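 further: compound exposure lasted 72 h before the ATP readout; 100% = median luminescence of untreated cell-only wells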
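Material: human lung fibroblast line LL 47, low passage; Evaluation: viability percentage against median untreated-cell control; Buffer or medium: 15% FBS in IMEM; Incubation: 72 h compound exposure at 37 °C after overnight plating; Dosing: 0.1% DMSO in all compound wells; Measured by: CellTiter-Glo luminescence.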
HUVEC prolif 384: human endothelial cell proliferation inhibition | HUVEC proliferation, CellTiter-Glo luminescence, 72 h; hits give low values | viability, % at 10 µM (by protocol) | hit rate 1.1% among 86,000;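 active means viability at or below 30%; inactive means viability above 30%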;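 further: 100% = median luminescence of DMSO-only cell control wells on each plate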
H69AR growth 86K: blocks growth of human H69AR lung tumor cells; H69AR lung tumor viability, ATP luminescence, 72 h; hits give low values; viability, % at 10 µM; hit rate 6% among 85,000; AID 598;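 active means viability at or below 40%; inactive means viability above 40%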;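 further: multidrug resistant small cell line overexpressing MRP-1 efflux transporter; 100% = mean luminescence of untreated control wells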
Active calls of the source: *; . = no result shown.

SMILES	HCT116 bCat-KO	PTEN del growth	Lung fibro prol	HUVEC prolif 384	H69AR growth 86K
CCN(CC)S(=O)(=O)c1ccc(N2CCOCC2)c(NC(=O)CCC2CCCCC2)c1	81	83	.	.	.
COc1ccc2c(c1OC)C(=O)N1c3ccccc3SC21 (stereo unspecified)	103	99	85	95	100
CCC(C(=O)O/N=C(\N)c1cccc(C)c1)c1ccccc1 (stereo unspecified)	64	66	82	89	7.9*
COc1ccccc1N1CCN(C(=O)c2ccoc2C)CC1	93	92	96	92	95
Cc1cc(C)c2[nH]c(=O)c(CN(Cc3cccs3)C(=S)NCc3ccco3)cc2c1	72	60	.	.	.
C#CC(=O)N(c1cc(OC)ccc1OC)C(C(=O)NC1CCCC1)c1cccs1 (stereo unspecified)	0.7*	1.0*	.	.	.
CC1=CC(C)=Nc2ccc(C)cc2N1	99	97	100	97	18*
CCCCNc1c2c3c(cccc3n(C)c1=O)C(=O)c1ccccc1-2	39	40	83	52	16*
COc1cc(OC)cc(-c2nc3cc(C)ccc3o2)c1	72	66	70	65	31*
CCC1CCC2(CC1)NC(=O)N(CC(=O)c1c(C)[nH]c3ccccc13)C2=O (stereo unspecified)	90	85	.	.	.
COc1ccc(N2C(=O)NC3CC2(C)Oc2ccccc23)cc1OC (stereo unspecified)	43	40	103	96	26*
CCn1c2ccccc2c2cc(/C=N/n3cnnc3)ccc21	91	78	80	109	74
O=C(NC(NC(=S)Nc1ccccc1Cl)C(Cl)(Cl)Cl)c1cccc(Cl)c1 (stereo unspecified)	5.6*	2.7*	.	.	.
Cc1cc2cc(CN(Cc3ccco3)C(=O)C3CCCCC3)c(=O)[nH]c2cc1C	86	82	78	88	16*
Cc1c(NC(=O)c2cccc(-c3cc4ccccc4oc3=O)c2)cccc1-c1nc2ncccc2o1	39	27	.	.	.
N=c1c2c(-c3ccccc3)c(-c3ccccc3)n(Cc3ccccc3)c2ncn1CCO	1.2*	1.6*	22*	3.3*	1.9*
CCCCOCCCNc1ncnc2c1[nH]c1ccccc12	13	14	91	71	39*
COC(=O)Nc1ccc(S(=O)(=O)N2CCCc3ccccc32)cc1	14	15	53	51	18*
COc1ccccc1/C=C/C(=O)c1ccc(NC(C)=O)cc1	15	17	.	.	.
CCOC(=O)N1CCN(c2cc3[nH]c(=S)[nH]c3cc2F)CC1	102	100	98	98	65
CCCc1nc2oc3c(N4CCNCC4)ncnc3c2c2c1CCCC2	.	.	84	67	7.0*
C/C(=N\NC(=O)c1ccccc1-n1cccc1)C1CC1	85	93	.	.	.
COc1cc(C(=O)O/N=C2/C=CC(=O)C(C)=C2C)cc(OC)c1OC	18	2.5*	.	.	.
CCOC(=O)C1C(=O)C=C(Nc2ccccc2F)CC1c1ccccc1 (stereo unspecified)	85	83	.	.	.
N#Cc1c(NC(=O)CSc2ncn[nH]2)sc2c1CCCCC2	84	85	79	79	28*
SMILES	HCT116 bCat-KO	PTEN del growth	Lung fibro prol	HUVEC prolif 384	H69AR growth 86K
COc1cc(OC)cc(C(=O)NCC(=O)OCC(=O)C(C)(C)C)c1	83	104	.	.	.
COc1ccccc1-n1cc(-c2ccc(Cl)cc2)[nH]c1=O	90	104	.	.	.
Cc1ccc(-n2ncc3c(NCc4ccc5c(c4)OCO5)ncnc32)c(C)c1	61	60	68	89	28*
CCOC(=O)C1CCCN(C(=O)Cn2cnc3c2c(=O)n(C)c(=O)n3C)C1 (stereo unspecified)	99	92	105	100	89
CCCCCCCC(=O)NNC(=O)CC(=O)Nc1ccccc1C(=O)O	93	92	.	.	.
O=[N+]([O-])c1ccc(N2CCC(O)CC2)nc1	96	100	.	.	.
CN1C2C=C3C(C#N)=C(N)C(C#N)(C#N)[C@H](c4c(F)cccc4F)[C@H]3C1CC2 (stereo partly specified)	52	62	97	93	18*
COc1ccccc1OCC(=O)Nc1nonc1NC(=O)COc1ccccc1OC	96	93	.	.	.
COc1ccc(-c2cnc3c(c2)CCC3(C#N)C#N)cc1	17	15	.	.	.
COc1ccc(CNC(=O)C(c2ccc(C)o2)N(Cc2cccs2)C(=O)Cc2cccs2)cc1 (stereo unspecified)	66	52	96	71	24*
Cc1cc(NC(=O)CSc2nc3ccccc3c(=O)n2C2CCCC2)no1	9	9	53	55	29*
Cc1cc(C)c2c(-n3cccc3)c(C(=O)NNS(=O)(=O)c3ccc(Cl)cc3)sc2n1	87	95	.	.	.
C/C(CCN1CCc2nc(-c3ccccc3)c(-c3ccccc3)cc2C1)=N\O[C@@H](C)c1cn([C@H](CO)Cc2ccccc2)nn1	62	65	.	.	.
CCCCN(CC)S(=O)(=O)c1ccc(C(=O)N=c2sc3cc(NC(C)=O)ccc3n2C)cc1	0.6*	0.7*	.	.	.
O=C(CC(Sc1ccccc1)c1cccs1)c1ccco1 (stereo unspecified)	52	62	.	88	1.9*
NC(=O)c1ccccc1NC(=O)NC1CCCCC1	93	94	111	98	91
CCOc1ccccc1NC(=O)c1cc(C(=O)c2cc(OC)ccc2O)coc1=N	72	84	.	.	.
Cc1ccc(-n2nnc3c(=O)n(Cc4cccc(C)c4)cnc32)cc1	97	101	99	106	102
CCOC(=O)N1CCN(C(=O)CSCc2ccccc2Cl)CC1	94	106	.	.	.
O=C1NC(c2ccncc2)Nc2ccccc21 (stereo unspecified)	100	96	93	113	103
O=C(/C=C/c1cccc(C(F)(F)F)c1)Nc1cccc(C(F)(F)F)c1	3.8*	2.3*	.	.	.
Cc1cc(C)c[n+](C2=C([O-])c3ccccc3C(=O)/C2=N\S(=O)(=O)c2cccs2)c1	33	41	.	.	.
COc1ccc(-c2[nH]ncc2Oc2ccccc2OC)c(O)c1	82	91	101	98	39*
Cc1nc2c3ccccc3nc(SCC(=O)c3ccc(Cl)cc3)n2n1	66	62	.	.	.
Cc1cc(S(=O)(=O)N2CCN(Cc3ccc4c(c3)OCO4)CC2)cc(C)c1N1CCCC1=O	36	35	85	20*	70
